Activity calls are given as the source filed them.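 The calls were made as follows: active = EC50 of 30 microM or lower, as activator or inhibitor; inactive = the rest.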

Regulator of G-protein signaling 4 (Homo sapiens), sequence (P49798 whole entry, looked up): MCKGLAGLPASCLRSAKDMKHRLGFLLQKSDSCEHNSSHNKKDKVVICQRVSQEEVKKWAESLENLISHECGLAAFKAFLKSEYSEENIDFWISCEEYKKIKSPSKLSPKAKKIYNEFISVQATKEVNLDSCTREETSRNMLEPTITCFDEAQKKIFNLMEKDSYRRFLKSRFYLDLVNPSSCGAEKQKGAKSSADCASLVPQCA

In the first assay the target is Regulator of G-protein signaling 4 (Homo sapiens) (UniProt P49798). Description: RGS4-Galphao binding modulators, SAR follow-up, biochemical, multiplexed bead flow cytometry, SAR compounds (AID 2295). The conditions noted are these: bead-based flow cytometry, RGS4-AF488 Galphao binding. An outline of the steps:
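material = streptavidin bead-bound biotinylated RGS4, multiplexed bead sets | probe or stimulus = AF488-Galphao-GDP-AlF4, 7 nM final | compound dosing = 9 points, threefold dilution steps | timing = bead, probe and compound incubation 30-90 min, room temperature | technique = flow cytometry, median green (AlexaFluor488) fluorescence per bead set | control set = DMSO wells high, beads lacking RGS low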
Turning to `NS(=O)(=O)c1ccc(N/N=C/c2ccc(O)c(O)c2O)c([N+](=O)[O-])c1`, the EC50 is 1200 nM.

Take `Cc1cccc(N2CCN(C(=O)Cn3sc4nc(C)cc(C)c4c3=O)CC2C)c1` (stereo not drawn): the EC50 was > 30000 nM (inactive).

As to `CC(=O)OCCCNc1cc(Sc2nc3ccccc3s2)c2nonc2c1[N+](=O)[O-]`, the EC50 was > 30000 nM (inactive).

Consider `Cc1[nH]n(-c2ccccc2)c(=S)c1C=NCCCN=Cc1c(C)[nH]n(-c2ccccc2)c1=S`, for which the EC50 is > 30000 nM (inactive).

On to `CC(NC(=O)c1sc2cc([N+](=O)[O-])ccc2c1Cl)C(C)(C)C` (stereo not drawn), for which the EC50 is > 30000 nM (inactive).

The assay is the same for the next values; noted with them: bead-based flow cytometry, RGS4-AF488 Galphao binding; measured here: Ki calculated from EC50.
For `NS(=O)(=O)c1ccc(N/N=C/c2ccc(O)c(O)c2O)c([N+](=O)[O-])c1`, the Ki was 1020 nM.

`CN=c1scc(C)n1/N=C/c1ccc(O)c(O)c1O`: the Ki is 1460 nM.

For the molecule `CN1CCN(C2=C(Cl)C(=O)C(c3cnc(N4CCCCC4)s3)=C(Cl)C2=O)CC1`, the Ki was 290 nM.

In the case of `O=C1C(Cl)=C(N2CCCCC2)C(=O)C(Cl)=C1c1cnc(N2CCCCC2)s1`, the Ki was 230 nM.

`O=c1c2ccccc2sn1-c1ccccc1`: the inhibitory constant (Ki) is 110 nM.

Consider `COc1ccc(C2=CC(=O)C=CC2=O)cc1`, for which the Ki was 490 nM.

As for `CCN(CC)S(=O)(=O)c1cccc(-c2n[nH]c(=S)n2/N=C/c2ccc(C(=O)OC)cc2)c1`, the Ki was 8200 nM.

As to `Cc1cccc(N2CCN(C(=O)COc3nsc4nc(C)cc(C)c34)CC2C)c1` (stereo not drawn), the Ki is 5830 nM.

Take `CCOC(=O)c1sc(NC(=O)CSc2nnc(Cc3ccccc3)o2)c(C#N)c1C`: the Ki is 6680 nM.

On to `CCN=c1scc(C)n1/N=C/c1ccc(O)c(O)c1O`, for which the Ki was 3000 nM.

For the molecule `O=c1c2ccccc2sn1-c1ccc(S(=O)(=O)N2CCCC2)cc1`, the Ki was 270 nM.

With `CCN(CC)S(=O)(=O)c1cccc(C(=O)N/N=C/c2ccc(O)c(O)c2O)c1`, the Ki is 540 nM.

In the case of `CCC(=O)NC(c1ccc(C)cc1)c1cc([N+](=O)[O-])c2cccnc2c1O` (stereo not drawn), the Ki is 5620 nM.

`O=C(NCCCN1CCOCC1)c1sc2cc([N+](=O)[O-])ccc2c1Cl`: the Ki was 8570 nM.

As to `O=C(COc1ccccc1C(=O)N/N=C/c1ccc(O)c(O)c1)N/N=C/c1ccc(O)c(O)c1`, the Ki is 140 nM.

In the case of `O=C(Cc1csc(N2CCOCC2)n1)N/N=C/c1ccc(O)c(O)c1O`, the Ki was 940 nM.

For the molecule `Cc1cc(Cl)ccc1N=c1ssnc1Cl`, the inhibitory constant (Ki) is 260 nM.

Turning to `Cc1[nH]n(-c2ccccc2)c(=S)c1C=Nc1cccc([N+](=O)[O-])c1`, the Ki is 9370 nM.

The record behind these values is PubChem BioAssay AID2295 (NMMLSC, 2010).
